pIC50: −log10 of the molar value.
Experiments:
[1] = target: Epidermal growth factor receptor (Homo sapiens, UniProt P00533); test: Inhibition of EGFR after 80 mins by radiometric protein kinase assay
[2] = target: Receptor tyrosine-protein kinase erbB-2 (Homo sapiens, UniProt P04626); test: Inhibition of ERBB2 after 80 mins by radiometric protein kinase assay
In short: (§1)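 The substrate was Poly(Glu,Tyr)4:1. 12 concentrations were run in triplicate with 1% final DMSO, at 30 °C for 80 min. Reactions were stopped with 2% H₃PO₄, washed with 0.9% NaCl, and ³³P incorporation was read by scintillation counting.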

[3] = target: Insulin-like growth factor 1 receptor (Homo sapiens, UniProt P08069); test: Inhibition of IGF1R after 80 mins by radiometric protein kinase assay
Sequence of Insulin-like growth factor 1 receptor (P08069 31-736 limits assumed): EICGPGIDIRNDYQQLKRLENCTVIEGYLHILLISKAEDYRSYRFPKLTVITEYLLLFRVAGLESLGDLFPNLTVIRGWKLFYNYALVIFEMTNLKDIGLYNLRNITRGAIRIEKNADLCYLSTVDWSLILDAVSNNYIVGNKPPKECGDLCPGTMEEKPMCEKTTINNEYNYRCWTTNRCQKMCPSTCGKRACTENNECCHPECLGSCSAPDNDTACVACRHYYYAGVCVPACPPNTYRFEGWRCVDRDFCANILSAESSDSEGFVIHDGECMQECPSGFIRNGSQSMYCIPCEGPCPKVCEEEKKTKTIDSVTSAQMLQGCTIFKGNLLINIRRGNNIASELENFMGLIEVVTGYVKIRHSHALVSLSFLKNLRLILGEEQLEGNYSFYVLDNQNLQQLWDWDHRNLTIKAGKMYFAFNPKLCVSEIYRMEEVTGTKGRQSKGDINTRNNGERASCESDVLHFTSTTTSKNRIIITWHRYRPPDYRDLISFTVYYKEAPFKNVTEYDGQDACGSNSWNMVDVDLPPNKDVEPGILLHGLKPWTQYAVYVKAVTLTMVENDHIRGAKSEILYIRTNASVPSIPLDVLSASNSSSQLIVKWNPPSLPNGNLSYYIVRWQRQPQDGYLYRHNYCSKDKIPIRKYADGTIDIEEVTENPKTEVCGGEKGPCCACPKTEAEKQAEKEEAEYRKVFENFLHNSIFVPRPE
Sequence of Insulin-like growth factor 1 receptor (P08069 741-1367 limits assumed): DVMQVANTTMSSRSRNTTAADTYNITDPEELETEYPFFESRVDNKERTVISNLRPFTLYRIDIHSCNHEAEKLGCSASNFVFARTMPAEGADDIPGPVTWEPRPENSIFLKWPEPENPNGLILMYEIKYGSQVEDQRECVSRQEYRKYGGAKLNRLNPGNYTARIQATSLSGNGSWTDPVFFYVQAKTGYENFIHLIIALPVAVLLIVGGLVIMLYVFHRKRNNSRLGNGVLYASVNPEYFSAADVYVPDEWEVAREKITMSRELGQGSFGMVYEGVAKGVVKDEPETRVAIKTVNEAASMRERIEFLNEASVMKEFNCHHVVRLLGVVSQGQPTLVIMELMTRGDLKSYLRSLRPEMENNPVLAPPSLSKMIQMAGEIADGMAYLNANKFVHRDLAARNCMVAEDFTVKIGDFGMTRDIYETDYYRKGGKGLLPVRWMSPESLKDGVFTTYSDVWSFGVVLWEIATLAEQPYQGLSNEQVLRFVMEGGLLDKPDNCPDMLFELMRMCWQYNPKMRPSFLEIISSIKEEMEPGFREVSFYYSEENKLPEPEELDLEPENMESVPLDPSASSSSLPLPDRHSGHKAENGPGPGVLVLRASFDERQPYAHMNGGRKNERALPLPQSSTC
In short: (§2)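 Radiometric [γ-33P]-ATP kinase assay with poly(Glu,Tyr) 4:1 substrate. Reaction run 80 min at 30 °C, stopped with 2% H3PO4 and washed with 0.9% NaCl. 33Pi incorporation counted by microplate scintillation. IC50 from 12 concentrations tested in triplicate, with Z'-factor used as plate control.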

[4] = target: Mast/stem cell growth factor receptor Kit (Homo sapiens, UniProt P10721); test: Inhibition of KIT after 80 mins by radiometric protein kinase assay; in short: as §1
[5] = target: Platelet-derived growth factor receptor alpha (Homo sapiens, UniProt P16234); test: Inhibition of PDGFRalpha after 80 mins by radiometric protein kinase assay
Sequence of Platelet-derived growth factor receptor alpha (P16234 whole entry): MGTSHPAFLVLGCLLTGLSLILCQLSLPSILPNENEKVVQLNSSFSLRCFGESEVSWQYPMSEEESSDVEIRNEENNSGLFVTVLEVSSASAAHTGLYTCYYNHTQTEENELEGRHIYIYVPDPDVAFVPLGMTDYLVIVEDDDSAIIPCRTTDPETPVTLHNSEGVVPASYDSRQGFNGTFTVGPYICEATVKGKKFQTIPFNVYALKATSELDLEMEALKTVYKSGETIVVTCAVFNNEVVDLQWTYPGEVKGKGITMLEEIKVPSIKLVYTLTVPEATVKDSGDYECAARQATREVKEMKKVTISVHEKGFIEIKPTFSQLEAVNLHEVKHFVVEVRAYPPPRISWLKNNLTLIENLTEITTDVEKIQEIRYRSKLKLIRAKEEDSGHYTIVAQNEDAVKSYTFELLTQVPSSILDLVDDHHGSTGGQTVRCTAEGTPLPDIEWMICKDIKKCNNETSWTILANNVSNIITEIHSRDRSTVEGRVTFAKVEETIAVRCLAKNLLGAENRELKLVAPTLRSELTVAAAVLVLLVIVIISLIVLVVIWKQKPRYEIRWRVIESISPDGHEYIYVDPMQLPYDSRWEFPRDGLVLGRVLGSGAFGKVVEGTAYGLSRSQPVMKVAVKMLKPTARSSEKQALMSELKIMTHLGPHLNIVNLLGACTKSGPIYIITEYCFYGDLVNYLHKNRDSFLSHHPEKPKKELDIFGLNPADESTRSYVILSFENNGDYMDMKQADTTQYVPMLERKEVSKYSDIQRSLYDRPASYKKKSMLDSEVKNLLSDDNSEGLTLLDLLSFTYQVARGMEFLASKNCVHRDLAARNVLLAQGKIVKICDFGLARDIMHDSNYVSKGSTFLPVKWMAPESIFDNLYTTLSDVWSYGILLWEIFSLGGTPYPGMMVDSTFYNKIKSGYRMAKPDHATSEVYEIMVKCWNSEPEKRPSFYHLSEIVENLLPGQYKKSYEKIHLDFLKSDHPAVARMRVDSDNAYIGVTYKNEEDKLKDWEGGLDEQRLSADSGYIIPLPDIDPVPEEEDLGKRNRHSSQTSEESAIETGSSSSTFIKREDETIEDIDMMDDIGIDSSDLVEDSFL
In short: (§3)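 Radiometric [γ-33P]-ATP kinase assay with poly(Ala,Glu,Lys,Tyr) 6:2:5:1 substrate. Incubated 30 °C for 80 min, then stopped with 2% H3PO4 and washed with 0.9% NaCl. 33Pi incorporation read by scintillation counting. IC50 from 12 concentrations in triplicate; plate quality checked by Z'-factor.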

[6] = target: Platelet-derived growth factor receptor beta (Homo sapiens, UniProt P09619); test: Inhibition of PDGFRbeta after 80 mins by radiometric protein kinase assay
Angiopoietin-1 receptor = Angiopoietin-1 receptor (Homo sapiens, UniProt Q02763); test: Inhibition of TIE2 after 80 mins by radiometric protein kinase assay; in short: as §3
[7] = target: Vascular endothelial growth factor receptor 1 (Homo sapiens, UniProt P17948); test: Inhibition of VEGFR1 after 80 mins by radiometric protein kinase assay; in short: as §2
[8] = target: T1, Vascular endothelial growth factor receptor 2 (Homo sapiens, UniProt P35968); test: Inhibition of VEGFR2 after 80 mins by radiometric protein kinase assay; in short: as §2
T1 sequence (P35968 whole entry): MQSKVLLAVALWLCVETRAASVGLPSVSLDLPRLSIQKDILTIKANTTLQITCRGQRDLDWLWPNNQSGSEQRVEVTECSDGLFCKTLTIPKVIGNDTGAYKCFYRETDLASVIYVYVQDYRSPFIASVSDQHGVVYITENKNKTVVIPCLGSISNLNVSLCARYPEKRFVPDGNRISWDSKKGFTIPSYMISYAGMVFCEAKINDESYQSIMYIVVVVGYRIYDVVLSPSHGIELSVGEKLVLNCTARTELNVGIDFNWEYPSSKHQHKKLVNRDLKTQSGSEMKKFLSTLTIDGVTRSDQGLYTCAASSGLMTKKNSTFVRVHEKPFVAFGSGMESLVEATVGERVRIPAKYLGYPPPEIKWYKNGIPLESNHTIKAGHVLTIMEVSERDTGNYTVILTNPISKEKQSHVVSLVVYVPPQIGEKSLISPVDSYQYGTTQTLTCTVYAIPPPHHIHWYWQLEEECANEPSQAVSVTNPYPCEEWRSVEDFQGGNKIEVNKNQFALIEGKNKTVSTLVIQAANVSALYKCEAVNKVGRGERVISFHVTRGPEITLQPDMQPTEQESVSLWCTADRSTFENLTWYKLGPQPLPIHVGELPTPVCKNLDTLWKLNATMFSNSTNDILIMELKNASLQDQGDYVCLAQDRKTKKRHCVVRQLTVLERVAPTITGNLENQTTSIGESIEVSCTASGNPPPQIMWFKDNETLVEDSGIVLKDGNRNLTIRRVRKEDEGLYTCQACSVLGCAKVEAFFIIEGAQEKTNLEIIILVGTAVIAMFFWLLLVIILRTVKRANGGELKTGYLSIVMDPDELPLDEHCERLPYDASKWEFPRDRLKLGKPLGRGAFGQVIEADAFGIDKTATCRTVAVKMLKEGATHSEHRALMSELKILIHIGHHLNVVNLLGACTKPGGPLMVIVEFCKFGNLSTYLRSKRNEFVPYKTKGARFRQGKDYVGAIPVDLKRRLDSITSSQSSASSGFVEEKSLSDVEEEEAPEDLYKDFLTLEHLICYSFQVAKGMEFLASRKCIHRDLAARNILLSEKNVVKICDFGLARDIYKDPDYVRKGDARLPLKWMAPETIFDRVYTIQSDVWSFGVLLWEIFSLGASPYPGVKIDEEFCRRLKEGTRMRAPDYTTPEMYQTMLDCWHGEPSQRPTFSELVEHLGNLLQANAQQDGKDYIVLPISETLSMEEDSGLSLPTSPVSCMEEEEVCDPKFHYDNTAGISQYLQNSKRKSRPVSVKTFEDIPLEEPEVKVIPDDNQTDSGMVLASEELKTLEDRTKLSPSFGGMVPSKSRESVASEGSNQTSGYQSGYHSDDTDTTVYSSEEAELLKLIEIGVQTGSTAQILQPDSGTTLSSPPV

[9] = target: Vascular endothelial growth factor receptor 3 (Homo sapiens, UniProt P35916); test: Inhibition of VEGFR3 after 80 mins by radiometric protein kinase assay; in short: as §2
[10] = target: T1, Vascular endothelial growth factor receptor 2; settings: HEK293, 10 uM
[11] = target: T1, Vascular endothelial growth factor receptor 2; settings: HEK293, 20 uM

Sequence of Receptor tyrosine-protein kinase erbB-2 (P04626 whole entry): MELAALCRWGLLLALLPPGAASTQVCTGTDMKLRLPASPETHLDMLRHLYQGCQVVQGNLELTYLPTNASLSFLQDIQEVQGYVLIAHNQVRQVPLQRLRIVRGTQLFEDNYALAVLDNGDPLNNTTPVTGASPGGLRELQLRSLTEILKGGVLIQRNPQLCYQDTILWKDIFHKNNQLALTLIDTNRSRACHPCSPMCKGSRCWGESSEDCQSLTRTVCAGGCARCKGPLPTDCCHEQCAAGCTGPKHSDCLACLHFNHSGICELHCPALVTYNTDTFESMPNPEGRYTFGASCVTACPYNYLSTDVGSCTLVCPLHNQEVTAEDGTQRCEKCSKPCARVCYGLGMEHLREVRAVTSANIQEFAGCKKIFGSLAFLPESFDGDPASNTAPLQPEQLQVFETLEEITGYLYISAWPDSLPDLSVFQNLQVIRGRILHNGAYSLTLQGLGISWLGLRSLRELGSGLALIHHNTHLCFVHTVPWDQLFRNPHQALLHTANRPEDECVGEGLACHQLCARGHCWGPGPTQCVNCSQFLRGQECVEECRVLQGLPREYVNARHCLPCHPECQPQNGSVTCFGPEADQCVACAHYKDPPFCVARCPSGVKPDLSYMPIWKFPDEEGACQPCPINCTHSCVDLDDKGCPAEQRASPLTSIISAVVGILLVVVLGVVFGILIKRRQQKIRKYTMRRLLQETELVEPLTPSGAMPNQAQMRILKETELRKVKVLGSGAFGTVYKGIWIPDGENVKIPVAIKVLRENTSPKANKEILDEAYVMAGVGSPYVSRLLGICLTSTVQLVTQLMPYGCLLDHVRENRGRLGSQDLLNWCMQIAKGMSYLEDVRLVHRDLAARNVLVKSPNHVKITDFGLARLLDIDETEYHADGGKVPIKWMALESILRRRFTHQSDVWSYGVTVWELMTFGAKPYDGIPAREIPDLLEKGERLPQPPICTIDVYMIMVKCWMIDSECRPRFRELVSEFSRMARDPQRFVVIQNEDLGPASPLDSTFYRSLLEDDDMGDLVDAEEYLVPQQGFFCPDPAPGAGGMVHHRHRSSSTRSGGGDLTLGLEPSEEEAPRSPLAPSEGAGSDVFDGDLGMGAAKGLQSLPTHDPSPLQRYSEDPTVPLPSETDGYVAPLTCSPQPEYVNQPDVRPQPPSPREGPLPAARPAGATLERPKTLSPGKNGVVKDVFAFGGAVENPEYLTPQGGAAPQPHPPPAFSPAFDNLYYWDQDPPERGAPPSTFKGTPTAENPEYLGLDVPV

SMILES | pIC50 [1] | pIC50 [2] | pIC50 [3] | pIC50 [4] | pIC50 [5] | pIC50 [6] | pIC50 (Angiopoietin-1 receptor) | pIC50 [7] | pIC50 [8] | pIC50 [9] | Stability [10] [% ID/g] | Stability [11] [% ID/g]
COc1cc(C2=C(c3c[nH]c4ccc(F)cc34)C(=O)NC2=O)cc(OC)c1OC | < 5.07 | < 5.07 | 5.07 | 5.46 | 5.74 | 5.57 | 5.80 | 6.82 | 7.09 | 7.18 |  | 
COc1cc(C2=C(c3c[nH]c4ccccc34)C(=O)NC2=O)cc(OC)c1OC [MALEIMIDE] |  |  |  |  |  |  |  |  |  |  | 72 | 68
COc1cc(C2=C(c3c[nH]c4ccc(Br)cc34)C(=O)NC2=O)cc(OC)c1OC | 5.24 | 4.88 | 5.37 | 5.49 | 5.94 | 6.05 | 5.63 | 7.14 | 7.65 | 7.68 |  | 

Reference: ChEMBL document CHEMBL1158526, “Labeled 3-aryl-4-indolylmaleimide derivatives and their potential as angiogenic PET biomarkers” (Bioorg Med Chem, 2010)
